The record followed here is ChEMBL document CHEMBL3046065, “Metabolites of the fungistatic agent 2β-methoxyclovan-9α-ol by Macrophomina phaseolina” (J Agric Food Chem, 2011).

Molecules are shown by their SMILES.

One series deals with Botrytis cinerea. Description: Antifungal activity against Botryotinia fuckeliana KUCC 869 assessed as growth inhibition at 200 ug/ml at 27 to 29 degC after 7 days by agar tube dilution method. The series is classed as functional. The conditions noted are these: KUCC 869, 168 h, read-out: GI. An outline of the steps:
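Agar tube dilution against B. cinerea isolated from infected strawberries. Compounds were taken from 1 mg/mL DMSO stocks into unsolidified Sabouraud agar at 200 μg/mL final. The agar was set as slants and inoculated with 4 mm plugs from 7-day-old culture, then incubated 7 days at 27–29 °C. Linear growth (mm) was measured and % inhibition calculated against control. Miconazole served as standard.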

The test system of series [1] is Macrophomina phaseolina. As to the kind of experiment: Drug metabolism in Macrophomina phaseolina KUCC 730 assessed as transformation to oxidative metabolite, 2-beta-methoxyclovan-9-one at 600 mg at 29 degC after 6 days by TLC analysis. The series is classed as ADME, organism-based. The following applies: in vivo, 144 h. The essentials:
(§1)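 Fungus kept on Sabouraud dextrose agar slants at 4 °C. Medium per 3 L water: glucose 30 g, peptone 15 g, yeast extract 15 g, KH2PO4 15 g, NaCl 15 g, glycerol 30 mL. Adjusted to pH 7.0 and autoclaved. Substrate in acetone, 20 mg per 100 mL flask, added to 24 h stage II cultures. Shaken at 200 rpm, 29 °C, 6 days. Daily TLC monitoring. Substrate-only and fungus-only controls were run.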

Series [2] has as its system Macrophomina phaseolina. As to the kind of experiment: Drug metabolism in Macrophomina phaseolina KUCC 730 assessed as transformation to oxidative metabolite, clovan-2-beta, 9-beta, 13-triol at 600 mg at 29 degC after 6 days by TLC analysis. The following applies: in vivo, 144 h. It counts as ADME, organism-based. The essentials: as §1
Series [3] relates to Macrophomina phaseolina. As to the kind of experiment: Drug metabolism in Macrophomina phaseolina KUCC 730 assessed as transformation to oxidative metabolite, clovan-2-beta, 13-diol-9-one at 600 mg at 29 degC after 6 days by TLC analysis. The series is classed as ADME, organism-based. The conditions noted are these: in vivo, 144 h. An outline of the steps: as §1
Series [4] has as its system Macrophomina phaseolina. As to the kind of experiment: Drug metabolism in Macrophomina phaseolina KUCC 730 assessed as transformation to oxidative metabolite, clovan-2-beta, 9-beta-diol at 600 mg at 29 degC after 6 days by TLC analysis. It counts as ADME, organism-based. The conditions noted are these: in vivo, 144 h. An outline of the steps: as §1
Series [5] has as its system Macrophomina phaseolina. Description: Drug metabolism in Macrophomina phaseolina KUCC 730 assessed as transformation to oxidative metabolite, 2-beta-methoxyclovan-9-alpha-13-diol at 600 mg at 29 degC after 6 days by TLC analysis. The series is classed as ADME, organism-based. The following applies: in vivo, 144 h. The essentials: as §1
The test system of series [6] is Macrophomina phaseolina. As to the kind of experiment: Drug metabolism in Macrophomina phaseolina KUCC 730 assessed as transformation to oxidative metabolite, clovan-2-beta, 9-alpha-diol at 600 mg at 29 degC after 6 days by TLC analysis. The series is classed as ADME, organism-based. The conditions noted are these: in vivo, 144 h. The essentials: as §1

Take `CC1(C)C[C@H](O)[C@]23CC[C@H](O)[C@@](C)(CC[C@@H]12)C3`: the inhibition of growth at 200 µg/mL in the series with Botrytis cinerea is 32%.
The same measure, in the same setting: the same measure for `CO[C@H]1C[C@@](C)(CO)[C@@H]2CC[C@@]3(C)C[C@]12CC[C@H]3O`: 17%.
For the compound `CO[C@H]1CC(C)(C)[C@@H]2CC[C@@]3(C)C[C@]12CC[C@H]3O` [2BETA-METHOXYCLOVAN-9ALPHA-OL], the Drug metabolism entry in the series with Macrophomina phaseolina [1], with Macrophomina phaseolina [2], in the series with Macrophomina phaseolina [3], in the series on Macrophomina phaseolina [4], in the series with Macrophomina phaseolina [5] and in the series on Macrophomina phaseolina [6] was “Active” each time. In addition, in the series on Botrytis cinerea, the inhibition of growth at 200 µg/mL was determined as 81%.
`C[C@@]12CC[C@H]3[C@](C)(CO)C[C@H](O)[C@@]3(CC[C@@H]1O)C2`: in the series on Botrytis cinerea, the inhibition of growth at 200 µg/mL was determined as 11%.
On the same count and under the same terms, for `C[C@@]12CC[C@H]3[C@](C)(CO)C[C@H](O)[C@@]3(CCC1=O)C2` the value was 8%; for `CC1(C)C[C@H](O)[C@]23CC[C@@H](O)[C@@](C)(CC[C@@H]12)C3` [CLOVANEDIOL], 59%; for `CO[C@H]1CC(C)(C)[C@@H]2CC[C@@]3(C)C[C@]12CCC3=O`, 71%.
